Drawing on ChEMBL document CHEMBL1671807, “Structure-activity relations on [1-(3,5-difluoro-4-hydroxyphenyl)-1H-pyrrol-3-yl]phenylmethanone. The effect of methoxy substitution on aldose reductase inhibitory activity and selectivity” (Bioorg Med Chem, 2011), this text covers Ratio IC50, IC50 and Activity for 7 molecules.

The species entered for one assay is Rattus norvegicus. Nature of the assay: Selectivity index, ratio of IC50 for rat kidney ALR1 to IC50 for rat lens ALR2. It counts as tissue-based. The conditions noted are these: Lens of camera-type eye. In a few lines: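 Ratio of IC50 values: rat kidney enzyme assayed with D-glucuronate at 37 °C, rat lens enzyme with D,L-glyceraldehyde at 30 °C. Both read as NADPH consumption at 340 nm, five compound concentrations, IC50 from the linear part of the log dose–response curve, triplicate.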

In assay [1] the target is Aldo-keto reductase family 1 member B1 (Rattus norvegicus, UniProt P07943). Briefly: Inhibition of rat lens ALR2. It counts as tissue-based, Lens of camera-type eye. Summed up: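 Partially purified rat lens enzyme (water homogenate, supernatant after 40% ammonium sulfate). NADPH consumption read at 340 nm with D,L-glyceraldehyde as substrate at 30 °C. Compounds dissolved in 10% aqueous NaHCO3 and tested at five concentrations. IC50 from least-squares fit of the linear part of the log dose–response curve; triplicate.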

Assay [2] in a line: Inhibition of rat kidney ALR1. In a few lines: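 Enzyme partially purified from Fischer-344 rat kidney by ammonium sulfate fractionation (40/50/75%) and DEAE treatment, with no detectable ALR2 activity. NADPH consumption followed at 340 nm with D-glucuronate substrate at 37 °C. Compounds in 10% aqueous NaHCO3, five concentrations. IC50 from least-squares fit of the linear part of the log dose–response; triplicate.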

Assay [3] is described as follows: Antioxidant activity assessed as inhibition of AAPH-induced lipid peroxidation of DOPC liposomes. It counts as functional. In a few lines: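 Unilamellar DOPC liposomes, 0.8 mM final, in 20 mM phosphate buffer pH 7.4, incubated with compound at 10–300 µM and AAPH (10 mM final) at 50 °C for 80 min. Lipids extracted with CHCl3/MeOH 2:1 containing 0.05% BHT. Hydroperoxides read by the thiocyanate method at 500 nm against a cumene hydroperoxide calibration. IC50 from the linear part of the semilog inhibition plot; triplicate.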

Assay [4] in a line: Inhibition of glucose-induced sorbitol accumulation in rat lens at 100 uM (Rbv = 643.5+/-133 nmol/g). The format is functional, Lens of camera-type eye.

SMILES strings stand for the structures.

On to `COc1cccc(C(=O)c2ccn(-c3cc(F)c(O)c(F)c3)c2)c1`, for which, in the assay listed under Rattus norvegicus, the Ratio IC50 is 5.2. Further, the half-maximal inhibitory concentration (IC50) (in general, the midpoint of a concentration-inhibition curve) in assay [1] came to 9.93 µM; in assay [2], 51.8 µM.
`COc1ccc(C(=O)c2cccn2-c2cc(F)c(O)c(F)c2)cc1`: the Ratio IC50 in the assay listed under Rattus norvegicus was found to be 71.6. Also, the results for the IC50 in assay [3], in assay [1] and in assay [2] were 35.8 µM, 0.39 µM and 27.8 µM, respectively. For the same molecule, the Activity in assay [4] is 203.5 nmol/g.
Consider `COc1cccc(C(=O)c2cccn2-c2cc(F)c(O)c(F)c2)c1`, for which, in the assay listed under Rattus norvegicus, the Ratio IC50 turned out to be 19.9. Also, the IC50 in assay [1] was 1.18 µM; in assay [2] it was 23.5 µM.
For `O=C(c1ccccc1)c1ccn(-c2ccc(F)c(O)c2F)c1`, in the assay filed under Rattus norvegicus, the Ratio IC50 is 1.3. For the same molecule, the IC50 in assay [1] was 1.26 µM; in assay [2] it was 1.61 µM.
Turning to `O=C(c1ccccc1)c1cccn1-c1cc(F)c(O)c(F)c1`, in the assay filed under Rattus norvegicus, the Ratio IC50 amounted to 4.3. Moreover, the results for the IC50 in assay [1] and in assay [2] were 1.06 µM and 4.6 µM, respectively.
Regarding `COc1ccc(C(=O)c2ccn(-c3cc(F)c(O)c(F)c3)c2)cc1`, the Ratio IC50 in the assay listed under Rattus norvegicus was over 4. Besides, the IC50 in assay [1] is 24.9 µM; in assay [2], over 100 µM.
For `O=C(c1ccccc1)c1ccn(-c2cc(F)c(O)c(F)c2)c1`, the Ratio IC50 in the assay filed under Rattus norvegicus turned out to be 33.8. Moreover, it took 13.4 µM to reach half-maximal inhibition in assay [2] (IC50).
